Source: ChEMBL document CHEMBL1122794, “[(Arylcarbonyl)oxy]propanolamines. 1. Novel beta-blockers with ultrashort duration of action” (J Med Chem, 1984)
Activity calls are given as the source filed them. No cut-off for these calls is given here.

Key:
Adrenergic receptor beta [1] = molecular target: T1, Adrenergic receptor beta (Homo sapiens, UniProt P08588+P07550+P13945); test: In vitro blocking of beta adrenergic receptor in guinea pig trachea; assay type: tissue-based, Cavia porcellus; details: target entry is the homologue from another species
Adrenergic receptor beta [2] = molecular target: T1, Adrenergic receptor beta; test: In Vitro inhibition of the beta adrenergic receptor in guinea pig atria; assay type: tissue-based, Cavia porcellus; details: target entry is the homologue from another species
[3] = Selectivity determined by expression 10[pA2(atria) - pA2 (trachea)] in guinea pig; assay type: functional, Cavia porcellus
[4] = t1/2 in canine liver; assay type: ADME, Canis lupus familiaris; details: dog
[5] = Time in which 1/2 of the initial amount disappeared in human blood.; assay type: ADME, organism-based
Method in brief: (§1)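 1 mL of solution containing 50 µg of compound was added to 1 mL of dog or human whole blood, or to 1 mL of 33% (w/v) canine liver homogenate. They were assayed by HPLC on a phenyl column with 60% acetonitrile/40% 0.05 M sodium phosphate (pH 6.6) and UV detection. Half-life was read graphically from concentration versus time.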

[6] = T1/2 in canine blood; assay type: ADME, […], Canis lupus familiaris; details: dog; method in brief: as §1
Canis familiaris [7] = species: Canis familiaris; test: Time taken for 80% recovery at a dose of 25 microg (3-h infusion period); assay type: functional, organism-based; details: Canis lupus familiaris
Canis familiaris [8] = species: Canis familiaris; test: Time taken for 80% recovery at a dose of 209 microg (3-h infusion period); assay type: functional, organism-based; details: Canis lupus familiaris
[9] = Stability at pH 7.4 and 37 degree Celsius (after 18 h); assay type: physicochemical; details: buffer
Method in brief: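 Chemical stability was tested in pH 7.4 buffer at 37 °C. The percentage of parent compound remaining after 18 h of incubation was recorded.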

Canis familiaris [10] = species: Canis familiaris; test: Time taken for 80% recovery at a dose of 50 microg (3-h infusion period); assay type: functional, organism-based; details: Canis lupus familiaris
Canis familiaris [11] = species: Canis familiaris; test: Time taken for 80% recovery at a dose of 18 microg (3-h infusion period); assay type: functional, organism-based; details: Canis lupus familiaris
Canis familiaris [12] = species: Canis familiaris; test: Time taken for 80% recovery at a dose of 226 microg (3-h infusion period); assay type: functional, organism-based; details: Canis lupus familiaris
Canis familiaris [13] = species: Canis familiaris; test: Time taken for 80% recovery at a dose of 7 microg (3-h infusion period); assay type: functional, organism-based; details: Canis lupus familiaris
Method in brief: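 After the infusion ended, the time to 80% recovery of the blockade was recorded as duration of action. The listed dose is the average amount infused per minute over the 3-h period, in µg/(kg min).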

Canis familiaris [14] = species: Canis familiaris; test: Percent inhibition of isoproterenol induced tachycardia at a dose of 7 microg (3-h infusion period); assay type: functional, Canis lupus familiaris

Row | Structure (SMILES) | pA2 (Adrenergic receptor beta [1]) | pA2 (Adrenergic receptor beta [2]) | Selectivity [3] | also measured
1 | CC(C)NCC(O)COC(=O)c1cccc([N+](=O)[O-])c1 (centres undefined) | 7.2 | 6.8 | -2.5 | –
2 | CCCOc1cccc(C(=O)OCC(O)CNC(C)C)c1 (centres undefined) | – | 6.6 | – | –
3 | C=CCOc1ccc(C(=O)OCC(O)CNC(C)(C)C)cc1 (centres undefined) | – | 6 | – | –
4 | CC(C)NCC(O)COC(=O)c1ccc(O)cc1 (centres undefined) | 7.2 | 6.8 | -2.5 | Recovery time (Canis familiaris [7]): > 45 min
5 | COc1ccc(CCNCC(O)COC(=O)c2ccc(N)cc2)cc1OC (centres undefined) | 5.7 | 6.5 | 6 | –
6 | C=CCOc1cccc(C(=O)OCC(O)CNC(C)C)c1 (centres undefined) | 6.8 | 6.8 | 1 | –
7 | COc1ccc(C(=O)OCC(O)CNC(C)C)cc1 (centres undefined) | 6.3 | 6 | -2 | Recovery time (Canis familiaris [8]): > 60 min; half-life [4]: 37 min; half-life [5]: 55 min; half-life [6]: 150 min
8 | CC(C)(C)NCC(O)COC(=O)C(c1ccccc1)c1ccccc1 (centres undefined) | – | < 5.5 | – | half-life [5]: 120 min; half-life [6]: > 180 min
9 | CC(C)NCC(O)COc1ccccc1 (centres undefined) | 7.4 | 8 | 4 | –
10 | CC(=O)Nc1ccc(C(=O)OCC(O)CNC(C)C)cc1 (centres undefined) | 5.2 | 5.8 | 4 | –
11 | CC(C)(C)NCC(O)COC(=O)c1ccccc1Cl (centres undefined) | – | – | – | remaining at 18 h [9]: 98%; Recovery time (Canis familiaris [11]): > 35 min; half-life [4]: 72 min; half-life [5]: 6 min; half-life [6]: 31 min
12 | COc1ccc(CCNCC(O)COC(=O)c2ccc(CO)cc2)cc1OC (centres undefined) | – | < 5.5 | – | –
13 | COc1ccc(CCNCC(O)COC(=O)c2ccccc2C)cc1OC (centres undefined) | 6.8 | 7 | 2 | remaining at 18 h [9]: 94%; Recovery time (Canis familiaris [12]): > 60 min
14 | COc1ccc(CCNCC(O)COC(=O)c2ccc(C)cc2)cc1OC (centres undefined) | 6 | 6.6 | 4 | –
15 | CCCOc1ccc(C(=O)OCC(O)CNC(C)(C)C)cc1 (centres undefined) | – | 5.4 | – | –
16 | COc1ccc(CCNCC(O)COC(=O)c2cccc(F)c2)cc1OC (centres undefined) | 6.2 | 6.4 | 2 | –
17 | COc1ccccc1COC(=O)C(O)CNCCc1ccc(OC)c(OC)c1 (centres undefined) | 5 | – | – | pA2 (Adrenergic receptor beta [2]; Cavia porcellus): inactive
18 | CC(C)NCC(O)COC(=O)c1cccc(N)c1 (centres undefined) | 6.8 | 6.4 | -2.5 | Recovery time (Canis familiaris [13]): > 60 min; Inhibition (Canis familiaris [14]): 80%; half-life [4]: > 180 min; half-life [6]: > 180 min

More lines, main results first:

Row | pA2 (Adrenergic receptor beta [1]) | pA2 (Adrenergic receptor beta [2]) | Structure (SMILES) | Selectivity [3] | also measured
19 | 7.3 | 6.6 | CC(C)NCC(O)COC(=O)c1ccc(F)cc1 (centres undefined) | -5 | half-life [4]: 3 min; half-life [5]: 3.5 min; half-life [6]: 4 min
20 | 7.3 | 6.6 | Cc1cc([N+](=O)[O-])ccc1C(=O)OCC(O)CNC(C)(C)C (centres undefined) | -5 | –
21 | 6.7 | 6.6 | C#CC(C)(C)NCC(O)COC(=O)c1ccccc1F (centres undefined) | 1 | half-life [4]: 7 min; half-life [6]: 12 min
22 | 7.1 | 6.5 | Cc1ccccc1C(=O)OCC(O)CNC(C)C (centres undefined) | -4 | remaining at 18 h [9]: 100%; Recovery time (Canis familiaris [10]): > 60 min; half-life [4]: 147 min; half-life [5]: > 180 min; half-life [6]: > 180 min
23 | – | 6.8 | CC(C)(C)NCC(O)COC(=O)c1cccc([N+](=O)[O-])c1 (centres undefined) | – | half-life [4]: > 180 min; half-life [6]: 74 min
24 | 7.7 | 7.7 | COCCOC(=O)NCC(C)(C)NCC(O)COC(=O)c1ccccc1F (centres undefined) | 1 | –
25 | – | 5.3 | CC(C)(C)NCC(O)COC(=O)CCCc1ccccc1 (centres undefined) | – | –
26 | – | < 6.3 | CC(=O)NCC(C)NCC(O)COC(=O)c1ccccc1F (centres undefined) | – | –
27 | – | 6.2 | CC(C)(C)NCC(O)COC(=O)c1ccc(OCc2ccccc2)cc1 (centres undefined) | – | –
28 | 7 | 6.6 | CC(C)NCC(O)COC(=O)c1cccc2ccccc12 (centres undefined) | -2.5 | –
29 | – | < 6 | CC(C)(C)NCC(O)COC(=O)CCc1ccccc1 (centres undefined) | – | half-life [5]: 71 min; half-life [6]: < 2.5 min
30 | 7.2 | 6.7 | CC(C)(C)NCC(O)COC(=O)c1cccc(N)c1 (centres undefined) | -3.5 | –
31 | – | < 6 | CC(C)(C)NCC(O)COC(=O)C1c2ccccc2-c2ccccc21 (centres undefined) | – | –
